Laboratory results: ChEMBL document CHEMBL1132203, “Synthesis and biological properties of novel pyridinioalkanoyl thiolesters (PATE) as anti-HIV-1 agents that target the viral nucleocapsid protein zinc fingers” (J Med Chem, 1999)

How the values were obtained:
[1] = system: Human immunodeficiency virus 1; test: Effective antiviral concentration against HIV-1 infected CEM-SS cells; format: functional, organism-based; conditions: Human immunodeficiency virus 1, CEM-SS
How it was run: (§1)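 CEM-SS cells infected with HIV-1 RF at MOI 0.01, scored by XTT dye-reduction cytoprotection. EC50 is the concentration giving 50% protection of infected cells. IC50 is the concentration causing 50% cytotoxicity (growth inhibition). High test concentration 316 μM.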

[2] = system: Human immunodeficiency virus 1; test: Antiviral activity against HIV-1 infected CEM-SS cells was determined in XTT cytoprotection assay; format: functional, organism-based; conditions: Human immunodeficiency virus 1, CEM-SS; how it was run: as §1
[3] = system: Human immunodeficiency virus 1; test: Nucleocapsid p7 protein (NCp7) zinc finger domain reactivity was measured by Trp37 fluorescence assay expressed as the average decrease in relative fluorescence units over 30 min; format: functional
How it was run: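 Recombinant HIV-1 NCp7 (pET3A construct expressed in E. coli BL21); intrinsic fluorescence of Trp37 in the C-terminal zinc finger monitored over 30 min after compound addition. Value is the mean fall in relative fluorescence units per minute across 30 min, taken as a readout of Zn ejection. Dithiane or DIBA-1 served as reference. Where glutathione pretreatment was used, 2 mM compound was held 2 h at 37 °C with 2–8 M excess reduced glutathione, then diluted 40-fold to 50 μM final compound.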

[4] = target: Human immunodeficiency virus type 1 reverse transcriptase (Human immunodeficiency virus 1, UniProt Q72547); test: 50% Inhibitory activity against reverse transcriptase; No inhibition at a highest dose of 100 uM
How it was run: (§2)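 Top test level 100 μM; IC50 is the concentration inhibiting 50% of the indicated activity, with reference inhibitors run as positive controls. Integrase uses recombinant HIV-1 integrase, scored on 3'-processing and strand transfer. Protease uses recombinant HIV-1 protease cleaving the peptide Ala-Ser-Glu-Asn-Try-Pro-Ile-Val-amide, read by HPLC. Reverse transcriptase uses recombinant HIV-1 RT on rAdT and rCdG template/primers.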

[5] = target: Human immunodeficiency virus type 1 integrase (Human immunodeficiency virus 1, UniProt Q7ZJM1); test: 50% Inhibitory activity against Integrase; No inhibition at a highest dose of 100 uM; how it was run: as §2
Chain of Human immunodeficiency virus type 1 integrase (Q7ZJM1 whole entry): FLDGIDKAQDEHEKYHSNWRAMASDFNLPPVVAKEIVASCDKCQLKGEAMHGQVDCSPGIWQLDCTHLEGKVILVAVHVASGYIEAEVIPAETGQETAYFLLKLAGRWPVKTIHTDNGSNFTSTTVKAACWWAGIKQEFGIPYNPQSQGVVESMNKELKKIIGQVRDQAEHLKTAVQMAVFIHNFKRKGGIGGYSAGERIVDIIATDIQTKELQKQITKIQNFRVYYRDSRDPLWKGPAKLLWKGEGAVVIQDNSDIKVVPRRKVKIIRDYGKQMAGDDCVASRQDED

[6] = 50% Inhibitory activity against attachment; No inhibition at a highest dose of 100 uM
[7] = target: Human immunodeficiency virus type 1 protease (Human immunodeficiency virus 1, UniProt Q72874); test: 50% Inhibitory activity against protease; No inhibition at a highest dose of 100 uM; how it was run: as §2
[8] = 50% Inhibitory activity against fusion; No inhibition at a highest dose of 100 uM

Compound	EC50 [1]	IC50 [2]	Activity [3]	IC50 [4]	IC50 [5]	Zinc finger reactivity [3]	IC50 [6]	IC50 [7]	IC50 [8]
NS(=O)(=O)c1ccc(NC(=O)CNC(=O)c2ccccc2SSc2ccccc2C(=O)NCC(=O)Nc2ccc(S(N)(=O)=O)cc2)cc1	1.6 µM	17.6 µM	7.9 RFU min-1	–	–	–	–	–	–
O=C(CCCC[n+]1ccccc1)Sc1ccccc1C(=O)Nc1ccc(S(=O)(=O)c2ccc(NS(=O)(=O)Cc3ccccc3[N+](=O)[O-])cc2)cc1.[Br-]	2.9 µM	> 316 µM	0.86 RFU min-1	–	–	–	–	–	–
NS(=O)(=O)c1ccc(Cn2sc3ccccc3c2=O)cc1	13.8 µM	53.7 µM	2.7 RFU min-1	–	–	–	–	–	–
CC(=O)NS(=O)(=O)c1ccc(NC(=O)c2ccccc2SC(=O)CCCCC[n+]2ccccc2)cc1.[Br-]	10.5 µM	69.7 µM	1.9 RFU min-1	–	–	–	–	–	–
O=C(CCCC[n+]1ccccc1)Sc1ccccc1C(=O)Nc1ccc(S(=O)(=O)c2ccc([N+](=O)[O-])cc2)cc1.[Br-]	5.5 µM	> 316 µM	–	No inhibition	No inhibition	4.1 RFU min-1	No inhibition	–	–
CC(=O)NS(=O)(=O)c1ccc(NC(=O)c2ccccc2SC(=O)CCCCBr)cc1	3.8 µM	184 µM	–	No inhibition	No inhibition	1.8 RFU min-1	No inhibition	No inhibition	No inhibition
CC(=O)NS(=O)(=O)c1ccc(NC(=O)c2ccccc2SC(=O)CCCC[n+]2ccccc2)cc1.[Br-]	6.2 µM	> 316 µM	–	No inhibition	No inhibition	3.6 RFU min-1	No inhibition	No inhibition	–
CC(=O)Nc1ccc(S(=O)(=O)Nc2ccc(S(=O)(=O)c3ccc(-n4sc5ccccc5c4=O)cc3)cc2)cc1	9.6 µM	188 µM	7.9 RFU min-1	–	–	–	–	–	–
CC(=O)NS(=O)(=O)c1ccc(NC(=O)c2ccccc2SC(=O)CCC[n+]2ccccc2)cc1.[Br-]	10.1 µM	175 µM	2.2 RFU min-1	–	–	–	–	–	–
CC(=O)Nc1ccc(S(=O)(=O)c2ccc(NC(=O)c3ccccc3SSc3ccccc3C(=O)Nc3ccc(S(=O)(=O)c4ccc(NC(C)=O)cc4)cc3)cc2)cc1	1.5 µM	160 µM	5.9 RFU min-1	–	–	–	–	–	–
COc1ccc(C(=O)Sc2ccccc2C(=O)Nc2ccc(S(=O)(=O)NC(C)=O)cc2)cc1	2.8 µM	43.7 µM	3.5 RFU min-1	–	–	–	–	–	–
CC(=O)Nc1cccc(S(=O)(=O)c2cccc(NC(=O)c3ccccc3SC(=O)CCCC[n+]3ccccc3)c2)c1.[Br-]	4.9 µM	205 µM	1.1 RFU min-1	–	–	–	–	–	–
NS(=O)(=O)c1ccc(CCn2sc3ccccc3c2=O)cc1	2 µM	45.5 µM	2.7 RFU min-1	–	–	–	–	–	–
O=C(Nc1ccc(S(=O)(=O)c2ccc(NC(=O)c3ccccc3SSc3ccccc3C(=O)Nc3ccc(S(=O)(=O)c4ccc(NC(=O)c5ccc([N+](=O)[O-])cc5)cc4)cc3)cc2)cc1)c1ccc([N+](=O)[O-])cc1	78 µM	> 316 µM	2.9 RFU min-1	–	–	–	–	–	–
COc1ccc(C(=O)Nc2ccc(S(=O)(=O)c3ccc(NC(=O)c4ccccc4SSc4ccccc4C(=O)Nc4ccc(S(=O)(=O)c5ccc(NC(=O)c6ccc(OC)cc6)cc5)cc4)cc3)cc2)cc1	3.8 µM	79.6 µM	6.9 RFU min-1	–	–	–	–	–	–
Nc1ccc(S(=O)(=O)c2ccc(NC(=O)c3ccccc3SSc3ccccc3C(=O)Nc3ccc(S(=O)(=O)c4ccc(N)cc4)cc3)cc2)cc1	4.3 µM	> 316 µM	3.3 RFU min-1	–	–	–	–	–	–
O=C(Nc1ccc(S(=O)(=O)c2ccc([N+](=O)[O-])cc2)cc1)c1ccccc1SSc1ccccc1C(=O)Nc1ccc(S(=O)(=O)c2ccc([N+](=O)[O-])cc2)cc1	12.2 µM	> 316 µM	2.9 RFU min-1	–	–	–	–	–	–
CC(=O)NS(=O)(=O)c1ccc(NC(=O)c2ccccc2SC(=O)CCCC[n+]2cccc(Cl)c2)cc1.[Br-]	54 µM	264 µM	0.2 RFU min-1	–	–	–	–	–	–
O=C(CCCCBr)Sc1ccccc1C(=O)Nc1ccc(S(=O)(=O)c2ccc([N+](=O)[O-])cc2)cc1	1.6 µM	21.7 µM	1 RFU min-1	–	–	–	–	–	–
Nc1cccc(S(=O)(=O)c2cccc(NC(=O)c3ccccc3SSc3ccccc3C(=O)Nc3cccc(S(=O)(=O)c4cccc(N)c4)c3)c2)c1	1 µM	81.5 µM	0.92 RFU min-1	–	–	–	–	–	–
CC(=O)Nc1cccc(S(=O)(=O)c2cccc(NC(=O)c3ccccc3SSc3ccccc3C(=O)Nc3cccc(S(=O)(=O)c4cccc(NC(C)=O)c4)c3)c2)c1	0.62 µM	59.1 µM	2 RFU min-1	–	–	–	–	–	–
CC(=O)NS(=O)(=O)c1ccc(NC(=O)c2cccc(NC(=O)CCCl)c2)cc1	38 µM	103 µM	3.9 RFU min-1	–	–	–	–	–	–
